The results in this text go back to ChEMBL document CHEMBL3797175, “Discovery of 6-(difluoro(6-(4-fluorophenyl)-[1,2,4]triazolo[4,3-b][1,2,4]triazin-3-yl)methyl)quinoline as a highly potent and selective c-Met inhibitor” (Eur J Med Chem, 2016).

SMILES strings stand for the structures. Active and inactive are the calls of the source. No cut-off for these calls is given here.

Series [1] can be described thus: Clearance in Sprague-Dawley rat at 2 mg/kg, iv administered as single dose. It counts as ADME, organism-based. The conditions noted are these: in vivo. In a few lines: (§1)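 Male Sprague Dawley rats (n=3), single dose. iv 2 mg/kg in 1% DMA/9% Cremophor/90% saline. po 10 mg/kg in 0.5% CMC-Na. Where iv was 10 mg/kg: 10% DMSO/10% Tween 80/80% (40% PEG40); po in that case in 10% DMSO/5% Tween 80/85% saline.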

Series [2] can be described thus: Cmax in Sprague-Dawley rat at 10 mg/kg, po administered as single dose. Set-up: dose 10 mg/kg, route oral. As to conditions: in vivo. It counts as ADME, organism-based. A digest of the protocol: as §1
For series [3], the system named is Epidermal growth factor receptor (Homo sapiens), P00533 [L858R,T790M]. Description: Inhibition of EGFR T790M/L858R double mutant (unknown origin) using poly (Glu, Tyr) 4:1 as substrate at 1000 nM incubated for 60 mins by ELISA relative to control. It counts as protein assay. A digest of the protocol:
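Recombinant kinase, ELISA on a poly(Glu,Tyr)4:1 coat (20 μg/mL). 10 μmol/L ATP in HEPES pH 7.4 with MgCl2, MnCl2, Na3VO4 and DTT; 1% DMSO. Reaction 60 min at 37 °C. Phosphotyrosine detected with PY99 and HRP anti-mouse IgG, o-phenylenediamine substrate, A490. Inhibition % versus DMSO control; two separate experiments.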

In series [4] the target is Receptor-type tyrosine-protein kinase FLT3 (Homo sapiens) (UniProt P36888). The series can be described thus: Inhibition of recombinant FLT3 (unknown origin) using poly (Glu, Tyr) 4:1 as substrate at 1000 nM incubated for 60 mins by ELISA relative to control. In a few lines: (§2)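 Recombinant tyrosine kinases assayed on wells precoated with poly(Glu,Tyr)4:1 (20 µg/mL). ATP 10 µmol/L in HEPES pH 7.4 buffer with MgCl2, MnCl2, Na3VO4 and DTT; compound in 1% DMSO, 1% DMSO as control. Reaction 60 min at 37 °C. Phosphotyrosine detected with PY99 and HRP anti-mouse, o-phenylenediamine, A490. Inhibition % relative to control; two experiments.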

Series [5] deals with Ephrin type-B receptor 2 (Homo sapiens) (UniProt P29323). The series can be described thus: Inhibition of recombinant EPHB2 (unknown origin) using poly (Glu, Tyr) 4:1 as substrate at 1000 nM incubated for 60 mins by ELISA relative to control. A digest of the protocol: as §2
The target in series [6] is T1, Hepatocyte growth factor receptor (Homo sapiens, UniProt P08581). The series can be described thus: Inhibition of c-Met in HGF stimulated human U87MG cells assessed as reduction in AKT phosphorylation at Serine 473 at 10 nM after 1 hr by Western blot analysis. It counts as cell-based. The conditions noted are these: U-87MG ATCC. A digest of the protocol:
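U87MG cells serum-starved 24 h, treated 1 h at 37 °C, then stimulated with HGF 100 ng/mL for 15 min. Lysed in SDS buffer, run on 10% SDS-PAGE and immunoblotted for phospho-ERK1/2 and phospho-AKT; ECL detection.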

Series [7] concerns the target T1, Hepatocyte growth factor receptor. The series can be described thus: Inhibition of c-Met in human EBC1 cells assessed as reduction in ERK phosphorylation at Tyrosine 204 at 10 nM after 1 hr by Western blot analysis. It counts as cell-based. In a few lines:
(§3)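 EBC-1 or MKN45 cells treated with compound 1 h at 37 °C without HGF, then lysed in 1× SDS sample buffer. Lysates run on 10% SDS-PAGE and transferred to nitrocellulose. Probed with antibodies to c-Met, phospho-c-Met, phospho-ERK1/2, phospho-AKT, AKT and GAPDH, then HRP secondary. ECL detection.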

Series [8] shares this target. Description: Inhibition of c-Met in human MKN45 cells assessed as reduction in ERK phosphorylation at Tyrosine 204 at 10 nM after 1 hr by Western blot analysis. The conditions noted are these: MKN-45. It counts as cell-based. In a few lines:
as §3

Series [9] shares this target. The series can be described thus: Inhibition of c-Met phosphorylation at Tyrosine 1235 in HGF stimulated human U87MG cells at 10 nM after 1 hr by Western blot analysis. The format is cell-based. As to conditions: U-87MG ATCC. In a few lines:
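U87MG cells serum-starved 24 h, pretreated with compound 1 h at 37 °C, then stimulated with HGF (100 ng/mL) for 15 min. Lysed in 1× SDS sample buffer, resolved by 10% SDS-PAGE and blotted to nitrocellulose. Probed for phospho-c-Met, phospho-ERK1/2, phospho-AKT and totals, with GAPDH as loading control. ECL detection.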

A short description of series [10]: Antiproliferative activity against human PANC1 cells after 72 hrs by SRB or MTT assay. It counts as functional, cell-based. As to conditions: PANC-1, 72 h. In a few lines: (§4)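 Cells seeded, exposed next day to a range of concentrations for 72 h. Growth read by sulforhodamine B or MTT. IC50 from four-parameter concentration-response fit. Each concentration tested at least in triplicate, with at least 2 experiments.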

Series [11] in a line: Antiproliferative activity against human SMMC7721 cells after 72 hrs by SRB or MTT assay. As to conditions: SMMC-7721, 72 h. The format is functional, cell-based. A digest of the protocol: as §4
The test system of series [12] is NCI-H596. The series can be described thus: Antiproliferative activity against human NCI-H596 cells after 72 hrs by SRB or MTT assay. The format is functional, cell-based. As to conditions: NCI-H596, 72 h. A digest of the protocol: as §4
Series [13] in a line: Antiproliferative activity against human Calu3 cells after 72 hrs by SRB or MTT assay. The conditions noted are these: Calu-3, 72 h. The format is functional, cell-based. In a few lines: as §4
The target of series [14] is T1, Hepatocyte growth factor receptor. Description: Inhibition of c-Met in human NCI-H441 cells assessed as inhibition of HGF-induced cell invasion after 24 hrs by crystal violet staining based microscopic analysis. A digest of the protocol:
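NCI-H441 cells, 1.5×10^5 in serum-free medium, placed in upper Transwell chamber (8 µm pores; Matrigel-coated for invasion). Lower chamber serum-free medium ± HGF 100 ng/mL, with compound. After 24 h at 37 °C, non-migrated cells removed. Traversed cells stained with 0.1% crystal violet 15 min and imaged in 5 fields per filter. Three independent experiments.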

Series [15] can be described thus: Selectivity ratio of IC50 for human NCI-H358 cells to IC50 for human EBC1 cells. It counts as ADME, cell-based. In a few lines: (§5)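 Both IC50s in each ratio come from one proliferation assay. Cells were seeded and exposed the next day to a range of concentrations for 72 h, then read by SRB or MTT. IC50s were fitted by four-parameter concentration–response, with each concentration at least in triplicate and at least 2 experiments. BaF3/TPR-Met is murine pre-B BaF3 transfected with TPR-MET and puromycin-selected.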

Series [16] is described as follows: Selectivity ratio of IC50 for human NCI-H292 cells to IC50 for mouse BAF3 cells expressing TPR-MET. It counts as ADME, cell-based. In a few lines: as §5
A short description of series [17]: Selectivity ratio of IC50 for human NCI-H596 cells to IC50 for mouse BAF3 cells expressing TPR-MET. The format is ADME, cell-based. In a few lines: as §5
A short description of series [18]: Selectivity ratio of IC50 for human MDA-MB-231 cells to IC50 for human EBC1 cells. It counts as ADME, cell-based. A digest of the protocol:
as §5

A short description of series [19]: Selectivity ratio of IC50 for human BGC823 cells to IC50 for human EBC1 cells. The conditions noted are these: bgc-823. The format is ADME, cell-based. A digest of the protocol: as §5
The nature of series [20]: Selectivity ratio of IC50 for human BGC823 cells to IC50 for mouse BAF3 cells expressing TPR-MET. It counts as ADME, cell-based. In a few lines: as §5

T1 sequence (P08581 whole entry): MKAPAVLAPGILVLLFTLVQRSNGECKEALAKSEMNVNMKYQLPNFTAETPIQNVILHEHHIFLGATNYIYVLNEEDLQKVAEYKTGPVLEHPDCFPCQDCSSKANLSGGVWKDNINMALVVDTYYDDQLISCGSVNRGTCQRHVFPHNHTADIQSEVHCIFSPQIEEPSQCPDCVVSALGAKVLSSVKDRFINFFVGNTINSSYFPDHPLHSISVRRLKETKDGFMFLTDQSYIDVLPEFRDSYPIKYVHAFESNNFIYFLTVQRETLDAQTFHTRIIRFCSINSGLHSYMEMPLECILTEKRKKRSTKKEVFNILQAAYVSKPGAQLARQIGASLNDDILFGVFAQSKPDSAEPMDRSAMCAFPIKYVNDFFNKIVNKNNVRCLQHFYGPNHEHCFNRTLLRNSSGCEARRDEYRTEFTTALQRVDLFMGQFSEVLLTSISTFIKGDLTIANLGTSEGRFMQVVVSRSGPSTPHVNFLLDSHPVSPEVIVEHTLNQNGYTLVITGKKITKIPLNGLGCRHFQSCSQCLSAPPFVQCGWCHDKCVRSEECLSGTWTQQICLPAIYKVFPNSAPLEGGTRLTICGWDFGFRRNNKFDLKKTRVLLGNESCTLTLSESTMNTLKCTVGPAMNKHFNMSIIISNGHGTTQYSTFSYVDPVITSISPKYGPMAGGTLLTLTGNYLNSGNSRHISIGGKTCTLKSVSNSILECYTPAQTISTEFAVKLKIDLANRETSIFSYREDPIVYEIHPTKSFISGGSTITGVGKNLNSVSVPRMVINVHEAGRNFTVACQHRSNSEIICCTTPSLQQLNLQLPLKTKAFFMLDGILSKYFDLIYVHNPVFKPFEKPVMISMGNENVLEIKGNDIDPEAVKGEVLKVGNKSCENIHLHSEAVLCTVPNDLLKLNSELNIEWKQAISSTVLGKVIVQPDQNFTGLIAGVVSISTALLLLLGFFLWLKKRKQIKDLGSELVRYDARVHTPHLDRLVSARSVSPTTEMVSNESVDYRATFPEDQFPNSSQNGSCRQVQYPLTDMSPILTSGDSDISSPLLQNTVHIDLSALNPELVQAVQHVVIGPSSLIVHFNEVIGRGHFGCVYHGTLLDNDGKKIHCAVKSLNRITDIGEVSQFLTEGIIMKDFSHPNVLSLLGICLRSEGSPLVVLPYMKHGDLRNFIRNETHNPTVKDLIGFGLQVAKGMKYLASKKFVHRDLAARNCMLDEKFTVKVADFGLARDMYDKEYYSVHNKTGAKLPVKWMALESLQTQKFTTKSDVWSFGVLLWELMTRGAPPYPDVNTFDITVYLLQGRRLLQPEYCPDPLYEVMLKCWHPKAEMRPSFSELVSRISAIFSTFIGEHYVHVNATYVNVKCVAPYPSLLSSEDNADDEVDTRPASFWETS
Sequence of Ephrin type-B receptor 2 (Homo sapiens) (P29323 whole entry): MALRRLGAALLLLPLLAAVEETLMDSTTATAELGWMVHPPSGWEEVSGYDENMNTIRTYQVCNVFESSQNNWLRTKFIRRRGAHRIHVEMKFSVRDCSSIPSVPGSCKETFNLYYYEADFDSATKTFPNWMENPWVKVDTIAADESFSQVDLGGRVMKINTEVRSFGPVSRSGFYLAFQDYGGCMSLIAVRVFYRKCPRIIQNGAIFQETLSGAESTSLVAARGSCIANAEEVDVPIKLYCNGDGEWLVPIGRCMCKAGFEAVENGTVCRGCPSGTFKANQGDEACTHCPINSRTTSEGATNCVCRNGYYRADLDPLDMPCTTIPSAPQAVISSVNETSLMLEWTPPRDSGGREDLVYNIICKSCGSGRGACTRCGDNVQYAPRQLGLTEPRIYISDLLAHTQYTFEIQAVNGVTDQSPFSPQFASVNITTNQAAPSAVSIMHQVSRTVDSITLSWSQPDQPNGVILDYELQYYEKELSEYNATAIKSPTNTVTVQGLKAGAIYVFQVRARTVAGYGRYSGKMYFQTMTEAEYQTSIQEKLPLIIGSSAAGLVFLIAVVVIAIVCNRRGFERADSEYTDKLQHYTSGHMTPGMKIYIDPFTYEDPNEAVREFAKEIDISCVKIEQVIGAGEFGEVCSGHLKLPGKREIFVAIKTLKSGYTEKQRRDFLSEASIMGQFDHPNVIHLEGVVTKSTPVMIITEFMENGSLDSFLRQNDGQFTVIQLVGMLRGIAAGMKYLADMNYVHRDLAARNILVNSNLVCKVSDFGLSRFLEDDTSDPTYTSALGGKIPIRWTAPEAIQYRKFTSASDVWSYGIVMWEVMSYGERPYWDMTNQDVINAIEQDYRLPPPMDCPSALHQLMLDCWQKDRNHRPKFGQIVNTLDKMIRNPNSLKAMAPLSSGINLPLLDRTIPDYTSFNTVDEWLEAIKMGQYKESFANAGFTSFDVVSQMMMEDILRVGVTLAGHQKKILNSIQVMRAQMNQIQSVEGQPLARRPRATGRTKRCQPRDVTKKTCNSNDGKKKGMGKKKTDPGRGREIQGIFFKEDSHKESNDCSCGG
Sequence of Receptor-type tyrosine-protein kinase FLT3 (Homo sapiens) (P36888 whole entry): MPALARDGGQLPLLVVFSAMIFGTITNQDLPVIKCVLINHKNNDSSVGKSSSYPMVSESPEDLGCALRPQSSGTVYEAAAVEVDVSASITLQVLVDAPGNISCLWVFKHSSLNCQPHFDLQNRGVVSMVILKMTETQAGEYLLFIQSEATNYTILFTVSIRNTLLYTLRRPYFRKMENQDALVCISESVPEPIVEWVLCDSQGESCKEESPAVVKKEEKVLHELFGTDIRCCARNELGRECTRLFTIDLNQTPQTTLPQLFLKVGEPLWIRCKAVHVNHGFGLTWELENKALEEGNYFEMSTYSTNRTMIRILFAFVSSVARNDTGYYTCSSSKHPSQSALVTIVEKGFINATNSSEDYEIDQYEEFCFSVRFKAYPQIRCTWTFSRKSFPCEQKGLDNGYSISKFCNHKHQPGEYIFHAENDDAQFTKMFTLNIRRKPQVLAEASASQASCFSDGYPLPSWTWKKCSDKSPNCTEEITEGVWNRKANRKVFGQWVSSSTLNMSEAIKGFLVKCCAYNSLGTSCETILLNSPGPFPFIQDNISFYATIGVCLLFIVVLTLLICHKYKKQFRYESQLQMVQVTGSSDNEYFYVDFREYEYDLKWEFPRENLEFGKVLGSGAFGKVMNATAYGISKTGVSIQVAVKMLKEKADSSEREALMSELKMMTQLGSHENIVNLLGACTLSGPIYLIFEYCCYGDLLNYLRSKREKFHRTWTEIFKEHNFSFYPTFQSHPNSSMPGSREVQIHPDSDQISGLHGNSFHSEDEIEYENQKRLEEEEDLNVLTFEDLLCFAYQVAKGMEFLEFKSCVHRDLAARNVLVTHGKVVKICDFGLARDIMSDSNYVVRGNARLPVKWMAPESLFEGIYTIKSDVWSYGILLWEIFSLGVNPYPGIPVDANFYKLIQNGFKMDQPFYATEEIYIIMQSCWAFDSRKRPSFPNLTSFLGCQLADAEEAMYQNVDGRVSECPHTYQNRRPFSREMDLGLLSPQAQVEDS
Sequence of Epidermal growth factor receptor (Homo sapiens), P00533 [L858R,T790M] (P00533 whole entry T790M/L858R, looked up): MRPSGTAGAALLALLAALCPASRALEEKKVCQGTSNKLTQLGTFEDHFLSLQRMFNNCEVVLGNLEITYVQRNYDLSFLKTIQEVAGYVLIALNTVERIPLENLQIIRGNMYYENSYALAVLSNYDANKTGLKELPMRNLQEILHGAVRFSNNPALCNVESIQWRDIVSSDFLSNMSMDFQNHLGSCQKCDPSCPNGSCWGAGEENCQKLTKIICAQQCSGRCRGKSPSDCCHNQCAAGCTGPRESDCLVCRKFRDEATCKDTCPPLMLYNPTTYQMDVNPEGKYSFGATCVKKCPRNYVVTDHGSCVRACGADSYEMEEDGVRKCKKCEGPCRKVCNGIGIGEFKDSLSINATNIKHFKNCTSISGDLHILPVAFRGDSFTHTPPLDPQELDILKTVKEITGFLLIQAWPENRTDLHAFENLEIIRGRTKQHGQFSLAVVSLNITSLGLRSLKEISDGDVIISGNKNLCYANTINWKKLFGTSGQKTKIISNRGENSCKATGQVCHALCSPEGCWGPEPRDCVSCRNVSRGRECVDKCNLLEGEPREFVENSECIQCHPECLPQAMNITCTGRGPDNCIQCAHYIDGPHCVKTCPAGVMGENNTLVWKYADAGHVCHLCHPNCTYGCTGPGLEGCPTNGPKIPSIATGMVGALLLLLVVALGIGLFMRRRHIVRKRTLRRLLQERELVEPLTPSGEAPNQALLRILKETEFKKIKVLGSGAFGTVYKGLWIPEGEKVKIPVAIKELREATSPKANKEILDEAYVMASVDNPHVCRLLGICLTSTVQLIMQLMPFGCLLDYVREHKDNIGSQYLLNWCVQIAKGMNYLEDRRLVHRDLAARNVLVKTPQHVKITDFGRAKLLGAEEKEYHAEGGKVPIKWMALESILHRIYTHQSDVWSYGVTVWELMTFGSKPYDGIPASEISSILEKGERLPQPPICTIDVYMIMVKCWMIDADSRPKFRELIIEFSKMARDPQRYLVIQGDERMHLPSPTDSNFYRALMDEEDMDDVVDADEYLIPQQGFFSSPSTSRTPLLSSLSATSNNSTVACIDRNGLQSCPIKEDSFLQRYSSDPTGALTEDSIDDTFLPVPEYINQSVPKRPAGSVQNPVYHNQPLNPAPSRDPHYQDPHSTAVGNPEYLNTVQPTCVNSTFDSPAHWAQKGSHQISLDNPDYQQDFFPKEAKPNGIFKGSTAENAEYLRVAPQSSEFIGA

As for `Fc1ccc(-c2cnc3nnc(C(F)(F)c4ccc5ncccc5c4)n3n2)cc1`, the clearance in series [1] was 47.2 mL/min/kg. The compound also registered a Cmax in series [2] of 869 ng/mL. Moreover, the inhibition in series [3] is 28.9%; in series [4], 12.3%; in series [5], 8.5%; in [14], “Dose-dependent effect”. For the same compound, the inhibition result in series [6], in series [7], in series [8] and in [9] was “Active” each time. Further, the 50% inhibitory concentration (IC50) in [10], in [11], in series [12] and in series [13] was over 10 µM each time. Also, the “Ratio IC50” value in series [15] is 10000; in [16] it was 10000; in series [17], 10000; in series [18], over 10000; in series [19] it was over 10000; in series [20], over 10000.
